From ChEMBL document CHEMBL4513216, “Probing the Open Global Health Chemical Diversity Library for Multistage-Active Starting Points for Next-Generation Antimalarials” (ACS Infect Dis, 2020)

Experiment: Toxicity liver stage against HepG2, at 10uM
Assay type: cell-based
Set-up: test concentration 10 uM, cell line HepG2-A16-CD81EGFP
Settings: human, HepG2-A16-CD81EGFP cells; read-out: INHIBITION
How it was run: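 Uninfected HepG2-A16-CD81EGFP cells, 3 × 10^3 per well, 1536-well, plated on prespotted compound at 10 μM final, parasite-free screening media added to match infected plates; puromycin 10 μM positive, DMSO 0.5% negative; run in parallel with 48 h PbLuc assay at 37 °C, 5% CO2; viability by CellTiter-Glo luminescence, normalized to controls.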

Structure (SMILES)	cytotoxicity at 10 µM [%]
Cc1nn(C)c(N2CCOCC2)c1CNCc1cccnc1	7.11
NC(=O)c1cc2c(nc1-c1ccc3c(c1)CCO3)CCC2	-11.3
O=C(N1CCCCC1)N1CCN(c2ccc(Cl)nn2)C(=O)C1	8.24
CC(C)c1ccc(S(=O)(=O)NC2CCN(CC(F)(F)F)C2)cc1 (centres undefined)	9.19
O=C(c1ccc2sccc2c1)N1CCC(C(=O)O)(n2ccnc2)CC1	2.69
CCc1nc(CN2CCCC2C(=O)NC2CC2)cs1 (centres undefined)	-4.63
CC(C)n1ccc(=O)nc1SC1CCN(c2ccccc2F)C1=O (centres undefined)	11.8
Cn1c(C2CC2)nc2c1CCN(Cc1nc(Cc3ccccc3)no1)C2	-6.37
O=C1CCCC2=Nc3nonc3NC(c3ccc(Cl)cc3Cl)C12 (centres undefined)	5.24
O=C1NC(c2ccccc2)=N[C@@]12CC[C@@H]1CN(Cc3nccs3)C[C@@H]12	6.37
CC(C)OCCC(=O)NCCC(=O)N1CCN(c2ccccn2)CC1	2.56
Cc1cc2c(N3CCC(N(C)CCc4cnn(C)c4)CC3)ncnc2s1	1.38
COC(=O)C(C)(C)NC(=O)C1CC(=O)N(C2CCCC2)C1 (centres undefined)	-10.3
C1CCN(CCOC2CCNCC2)CC1	6.88
COc1ccc(F)cc1C(C)NC(=O)Nc1nncs1 (centres undefined)	12.4
Cc1ccc2c(c1)CCC2NCc1c(C)nn(CCO)c1C (centres undefined)	11.2
O=C(O)[C@@H]1CN(C(=O)CCC(F)(F)F)C[C@H]1c1ccncc1	0.108
O=c1[nH]c2c(-c3ccccn3)nsc2c(=O)n1C1CCCCC1	-11.5
Cc1cnn(CC2CN(CC(=O)NCc3ccco3)CCO2)c1 (centres undefined)	-1.43
O=C(c1ccncc1F)N1CC[C@@H]2CN(c3ncccn3)CCO[C@@H]2C1	-77.2
CCOC(=O)Cc1n[nH]c(-c2cncc(Br)c2)n1	3.24
CCN1CCN(c2ccc(CNC(=O)c3sccc3C)cn2)CC1	-17.8

Structure (SMILES)	cytotoxicity at 10 µM [%]
CNC(=O)C1CN(C(C)C)CCN1c1nc(C)cc(C)n1 (centres undefined)	-10.4
COc1ccc(OCCNC(=O)CN(C)Cc2nnc(C)n2C)cc1	-10.3
COc1ccc(F)cc1C(=O)N1CC(c2ccncc2)C1	-4.93
COC[C@@H]1CC[C@H]2[C@H](CCN2S(=O)(=O)c2cccc(C)c2)O1	3.29
CN(CCC#N)C(=O)CSc1cc(F)ccc1F	13.2
Cc1cc2n(n1)CC(CNC1CCN(C(=O)c3ccco3)CC1)CN2 (centres undefined)	4
CN(Cc1cnn(C)c1)C1CCCN(Cc2noc(C3CC3)n2)C1 (centres undefined)	-8.44
O=C(c1cnc(-c2ncccn2)s1)N1CCCC1Cn1cccn1 (centres undefined)	-5.97
CN(Cc1ccco1)c1ccc(C(=O)NCCCc2ccccn2)cn1	-55.8
O=S(=O)(CC1CCCCO1)Nc1cnn(CC(F)F)c1 (centres undefined)	-3.09
O=C([C@H]1CC[C@@H]2[C@@H](CCN2C2CCCC2)O1)N1CCOCC1	11.5
CN(C)c1cc2c(nn1)CCN(C(=O)C1Cc3ccccc3O1)C2 (centres undefined)	-18.5
Cc1cc(C)cc(CN2C[C@@H]3OCCN(S(=O)(=O)N(C)C)[C@@H]3C2)c1	8.28
CCOCCCNC(=O)Nc1ccc(F)c(C(N)=O)c1	-16.9
O=C(CCCOc1ccccc1F)Nc1cc[nH]n1	-11
NC(=O)c1cnc(NC2CCN(c3ccccn3)CC2)c(Cl)c1	13.8
O=C(Nc1cnccn1)[C@@H]1C[C@H]2OCC[C@H]2N(c2ncc(F)cn2)C1	8.12
Cc1nn(C)c(Cl)c1C1CCCN1C(=O)c1csnn1 (centres undefined)	-0.121
O=C(CCN1CCOCC1)Nc1cccc(CNCc2cccs2)c1	5.04
CNC(=O)C1(CCCc2ccncc2)CCCCN1 (centres undefined)	-37.5
COCCN1C[C@@H](C)[C@@]2(COCCN(C(=O)c3cccc(C)n3)C2)C1	7.13
CCc1c(C)nn2c(O)cc(C3CCN(C(=O)C4CC4)C3)nc12 (centres undefined)	1.97
